Results: ChEMBL document CHEMBL3593194, “BN/CC isosterism in borazaronaphthalenes towards phosphodiesterase 10A (PDE10A) inhibitors” (Bioorg Med Chem, 2015)

Key:
[1] = Intrinsic clearance in rat liver microsomes; assay type: ADME; settings: read-out: CLH (converted)
[2] = molecular target: T1, cAMP and cAMP-inhibited cGMP 3',5'-cyclic phosphodiesterase 10A (Homo sapiens, UniProt Q9Y233); assay: Inhibition of PDE10A (unknown origin) at 10 uM
Procedure, shortened: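 Potency against PDE10A is given as the concentration giving 50% inhibition (IC50, nM). Where no IC50 was obtained, the value is percent inhibition at 10 μM.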

[3] = molecular target: T1, cAMP and cAMP-inhibited cGMP 3',5'-cyclic phosphodiesterase 10A; assay: Inhibition of PDE10A (unknown origin) at 2 uM
[4] = molecular target: T1, cAMP and cAMP-inhibited cGMP 3',5'-cyclic phosphodiesterase 10A; assay: Inhibition of PDE10A (unknown origin)

T1 sequence (Q9Y233 whole entry): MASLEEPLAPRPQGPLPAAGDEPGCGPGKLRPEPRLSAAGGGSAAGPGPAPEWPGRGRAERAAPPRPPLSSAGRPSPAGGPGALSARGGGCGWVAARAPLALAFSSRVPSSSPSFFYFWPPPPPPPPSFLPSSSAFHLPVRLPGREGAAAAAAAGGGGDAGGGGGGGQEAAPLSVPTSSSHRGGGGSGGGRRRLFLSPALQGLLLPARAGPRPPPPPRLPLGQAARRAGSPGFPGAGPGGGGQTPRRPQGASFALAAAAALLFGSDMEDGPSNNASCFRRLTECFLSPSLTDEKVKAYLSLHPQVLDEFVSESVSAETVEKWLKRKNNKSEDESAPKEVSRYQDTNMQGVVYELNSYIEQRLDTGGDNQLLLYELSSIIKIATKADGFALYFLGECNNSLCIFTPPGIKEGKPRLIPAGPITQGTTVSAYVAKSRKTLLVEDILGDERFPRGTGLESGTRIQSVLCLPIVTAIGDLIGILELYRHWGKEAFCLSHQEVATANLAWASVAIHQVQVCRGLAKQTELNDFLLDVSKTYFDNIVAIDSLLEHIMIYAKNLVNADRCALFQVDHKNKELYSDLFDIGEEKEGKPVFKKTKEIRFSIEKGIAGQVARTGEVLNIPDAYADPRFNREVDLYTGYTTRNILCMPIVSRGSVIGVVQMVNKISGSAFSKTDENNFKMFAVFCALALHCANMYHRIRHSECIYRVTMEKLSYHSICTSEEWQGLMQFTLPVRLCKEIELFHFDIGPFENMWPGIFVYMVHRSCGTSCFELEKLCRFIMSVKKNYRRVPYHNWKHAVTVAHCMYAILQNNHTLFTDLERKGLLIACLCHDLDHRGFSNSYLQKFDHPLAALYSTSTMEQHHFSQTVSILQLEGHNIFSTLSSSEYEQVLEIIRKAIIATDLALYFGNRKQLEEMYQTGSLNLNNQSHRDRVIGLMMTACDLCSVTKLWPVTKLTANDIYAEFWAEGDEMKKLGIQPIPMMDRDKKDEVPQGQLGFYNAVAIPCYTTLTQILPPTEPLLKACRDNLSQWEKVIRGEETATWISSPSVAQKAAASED

| CLint scaled [1] | inhibition [2] | inhibition [3] | IC50 [4] | Compound |
| --- | --- | --- | --- | --- |
| 31.7 mL/min/kg |  |  |  | CN(C(=O)c1ccc2ncsc2c1)c1ccc(OCc2ccc3ccccc3n2)cc1 |
| > 283 mL/min/kg | 2% |  |  | CN(C(=O)c1csc(-c2cccnc2)n1)c1ccc(OCc2ccc3ccccc3c2)cc1 |
| 83.3 mL/min/kg | 25% |  |  | Cn1cc(-c2ccncc2)c(-c2ccc(OCc3ccc4ccccc4c3)cc2)n1 |
| 75 mL/min/kg |  | 2% |  | CN(C(=O)c1ccncc1)c1ccc(OCc2ccc3ccccc3c2)cc1 |
| 48.3 mL/min/kg | 5% |  |  | CN(C(=O)c1ccc2ncsc2c1)c1ccc(OCc2ccc3ccccc3c2)cc1 |
| 41.7 mL/min/kg | 48% |  |  | Cn1cc(-c2ccncc2)c(-c2ccc(OCB3C=Cc4ccccc4N3)cc2)n1 |
| 35 mL/min/kg |  |  |  | CN(C(=O)c1cc(-c2ccccn2)n[nH]1)c1ccc(OCc2ccc3ccccc3n2)cc1 |
| 15 mL/min/kg |  |  |  | CN(C(=O)c1ccncc1)c1ccc(OCc2ccc3ccccc3n2)cc1 |
| 6.83 mL/min/kg | 3% |  |  | CN(C(=O)c1cc(-c2ccccc2)n[nH]1)c1ccc(OCc2ccc3ccccc3c2)cc1 |
| 25 mL/min/kg |  |  | 0.064 µM | CN(C(=O)c1cc(-c2ccccn2)[nH]n1)c1ccc(OCB2C=Cc3ccccc3N2)cc1 |
| 73.3 mL/min/kg | 45% |  |  | CN(C(=O)c1ccc2ncsc2c1)c1ccc(OCB2C=Cc3ccccc3N2)cc1 |
| 115 mL/min/kg | 11% |  |  | CN(C(=O)c1ccncc1)c1ccc(OCB2C=Cc3ccccc3N2)cc1 |
| > 283 mL/min/kg |  |  | 0.17 µM | CN(C(=O)c1csc(-c2cccnc2)n1)c1ccc(OCc2ccc3ccccc3n2)cc1 |
| 21.7 mL/min/kg |  |  |  | CN(C(=O)c1cc(-c2ccccc2)n[nH]1)c1ccc(OCc2ccc3ccccc3n2)cc1 |
| 31.7 mL/min/kg |  |  |  | Cn1cc(-c2ccncc2)c(-c2ccc(OCc3ccc4ccccc4n3)cc2)n1 [MARDEPODECT] |
| 30 mL/min/kg | 4% |  |  | CN(C(=O)c1cc(-c2ccccn2)[nH]n1)c1ccc(OCc2ccc3ccccc3c2)cc1 |
| > 283 mL/min/kg |  |  | 0.33 µM | CN(C(=O)c1csc(-c2cccnc2)n1)c1ccc(OCB2C=Cc3ccccc3N2)cc1 |
| 5.67 mL/min/kg |  |  | 1.8 µM | CN(C(=O)c1cc(-c2ccccc2)n[nH]1)c1ccc(OCB2C=Cc3ccccc3N2)cc1 |
